Assay results: ChEMBL document CHEMBL4219120, “Synthesis and SAR study of new hydroxy and chloro-substituted 2,4-diphenyl 5H-chromeno[4,3-b]pyridines as selective topoisomerase IIα-targeting anticancer agents” (Bioorg Med Chem, 2018)
Where a name gives a salt, the structure may show the parent alone. The source made the active and inactive calls. The calls are words filed in the database; no cut-off is given here.

Tests used:
[1] = molecular target: DNA topoisomerase 2-alpha (Homo sapiens) (UniProt P11388); test: Inhibition of recombinant human topoisomerase 2alpha assessed as decrease in relaxation of supercoiled pBR322 DNA at 20 uM after 30 mins by agarose gel electrophoresis relative to etoposide
Sequence of DNA topoisomerase 2-alpha (Homo sapiens) (P11388 whole entry): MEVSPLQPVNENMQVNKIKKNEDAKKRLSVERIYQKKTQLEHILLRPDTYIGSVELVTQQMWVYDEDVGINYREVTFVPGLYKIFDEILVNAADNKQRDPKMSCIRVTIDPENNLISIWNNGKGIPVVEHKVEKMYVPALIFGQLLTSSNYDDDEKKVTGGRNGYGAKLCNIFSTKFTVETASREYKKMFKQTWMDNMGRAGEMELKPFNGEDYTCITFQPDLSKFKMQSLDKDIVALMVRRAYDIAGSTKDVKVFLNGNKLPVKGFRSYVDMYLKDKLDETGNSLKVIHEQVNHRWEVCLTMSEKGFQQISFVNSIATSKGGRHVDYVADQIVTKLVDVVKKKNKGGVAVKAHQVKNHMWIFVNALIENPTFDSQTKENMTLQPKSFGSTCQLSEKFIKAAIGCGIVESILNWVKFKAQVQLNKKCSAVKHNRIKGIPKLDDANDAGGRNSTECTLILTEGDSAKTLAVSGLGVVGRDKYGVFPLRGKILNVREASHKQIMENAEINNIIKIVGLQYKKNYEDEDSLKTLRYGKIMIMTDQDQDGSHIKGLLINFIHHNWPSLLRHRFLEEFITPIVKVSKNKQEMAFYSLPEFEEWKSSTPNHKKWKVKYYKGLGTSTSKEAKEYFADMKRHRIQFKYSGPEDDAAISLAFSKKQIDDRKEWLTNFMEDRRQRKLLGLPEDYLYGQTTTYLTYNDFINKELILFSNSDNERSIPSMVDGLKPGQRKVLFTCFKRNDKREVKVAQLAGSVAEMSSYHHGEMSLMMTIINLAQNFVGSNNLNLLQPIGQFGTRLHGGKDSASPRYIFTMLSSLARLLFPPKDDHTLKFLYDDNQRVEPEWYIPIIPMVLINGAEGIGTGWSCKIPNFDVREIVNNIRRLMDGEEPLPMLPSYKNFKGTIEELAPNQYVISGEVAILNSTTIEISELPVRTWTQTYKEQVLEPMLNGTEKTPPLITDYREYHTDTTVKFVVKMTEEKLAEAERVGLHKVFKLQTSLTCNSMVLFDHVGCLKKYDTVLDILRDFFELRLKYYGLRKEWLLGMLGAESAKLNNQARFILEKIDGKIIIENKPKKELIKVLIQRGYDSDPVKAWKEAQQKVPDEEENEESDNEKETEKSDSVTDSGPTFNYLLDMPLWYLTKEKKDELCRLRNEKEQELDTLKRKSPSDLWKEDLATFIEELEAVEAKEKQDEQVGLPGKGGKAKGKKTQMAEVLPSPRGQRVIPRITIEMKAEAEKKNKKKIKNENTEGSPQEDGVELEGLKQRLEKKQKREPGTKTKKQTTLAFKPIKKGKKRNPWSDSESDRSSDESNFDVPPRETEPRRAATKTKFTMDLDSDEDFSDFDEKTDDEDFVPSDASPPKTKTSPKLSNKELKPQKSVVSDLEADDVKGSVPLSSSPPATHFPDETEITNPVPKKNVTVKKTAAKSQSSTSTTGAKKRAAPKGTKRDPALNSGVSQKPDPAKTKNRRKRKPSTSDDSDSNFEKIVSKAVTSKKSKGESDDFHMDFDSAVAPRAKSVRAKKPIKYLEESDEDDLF

[2] = molecular target: T1, DNA topoisomerase 1 (Homo sapiens) (UniProt P11387); test: Inhibition of recombinant human topoisomerase 1 assessed as decrease in relaxation of supercoiled pBR322 DNA at 100 uM after 30 mins by agarose gel electrophoresis relative to camptothecin
T1 sequence (whole entry): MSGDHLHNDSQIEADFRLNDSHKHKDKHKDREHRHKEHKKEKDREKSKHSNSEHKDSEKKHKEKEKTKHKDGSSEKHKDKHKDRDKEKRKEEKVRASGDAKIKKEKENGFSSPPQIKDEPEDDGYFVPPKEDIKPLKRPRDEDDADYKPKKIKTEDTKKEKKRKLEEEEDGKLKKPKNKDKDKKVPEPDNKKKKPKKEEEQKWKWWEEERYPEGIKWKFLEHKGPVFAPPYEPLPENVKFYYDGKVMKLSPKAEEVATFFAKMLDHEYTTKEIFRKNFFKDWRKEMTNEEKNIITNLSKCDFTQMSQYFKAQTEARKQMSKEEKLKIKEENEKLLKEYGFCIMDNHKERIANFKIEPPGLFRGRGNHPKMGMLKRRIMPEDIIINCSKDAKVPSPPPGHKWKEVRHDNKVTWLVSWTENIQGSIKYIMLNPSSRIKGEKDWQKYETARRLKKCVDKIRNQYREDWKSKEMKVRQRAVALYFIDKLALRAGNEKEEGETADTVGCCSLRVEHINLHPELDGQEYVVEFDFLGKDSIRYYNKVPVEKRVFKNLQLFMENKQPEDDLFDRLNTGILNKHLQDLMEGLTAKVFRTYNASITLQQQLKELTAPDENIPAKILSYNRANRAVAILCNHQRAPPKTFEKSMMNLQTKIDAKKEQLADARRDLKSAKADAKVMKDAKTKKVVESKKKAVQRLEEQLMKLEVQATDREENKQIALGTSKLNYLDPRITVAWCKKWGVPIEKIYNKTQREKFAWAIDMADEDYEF

[3] = molecular target: DNA topoisomerase 2-alpha (Homo sapiens) (UniProt P11388); test: Inhibition of recombinant human topoisomerase 2alpha assessed as decrease in relaxation of supercoiled pBR322 DNA at 100 uM after 30 mins by agarose gel electrophoresis relative to etoposide
[4] = molecular target: T1, DNA topoisomerase 1 (Homo sapiens); test: Inhibition of recombinant human topoisomerase 1 assessed as decrease in relaxation of supercoiled pBR322 DNA at 20 uM after 30 mins by agarose gel electrophoresis relative to camptothecin
HeLa = test: Antiproliferative activity against human HeLa cells after 72 hrs by CCK-8 assay; type: functional, cell-based
Summary of the method: (§1)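 Cells seeded at 2-4 x 10^4 per well and grown overnight in medium with 10% FBS (37 °C, 5% CO2). After 4 h FBS starvation, medium was replaced with medium containing graded compound concentrations for 72 h. CCK-8 was added for 4 h more, then absorbance read at 450 nm. IC50 came from a four-parameter logistic fit. Mean ± S.D. of three experiments, each in triplicate.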

[5] = molecular target: DNA topoisomerase 2-alpha (Homo sapiens) (UniProt P11388); test: Inhibition of recombinant human topoisomerase 2alpha assessed as decrease in relaxation of supercoiled pBR322 DNA at 20 uM after 30 mins by agarose gel electrophoresis relative to control
Summary of the method: (§2)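 Recombinant human topo IIα (1 unit) with 100 ng supercoiled pBR322 in 10 mM Tris-HCl pH 7.9, 50 mM NaCl, 50 mM KCl, 5 mM MgCl2, 1 mM EDTA, 1 mM ATP, 15 µg/mL BSA, 30 min at 37 °C. Quenched with 7 mM EDTA. 0.8% agarose/TAE gel, 50 V, 1 h; EtBr stain; UV densitometry. Compounds came from 20 mM DMSO stocks. 20 µM was tested only when inhibition at 100 µM exceeded 30%. Etoposide was the positive control.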

HCT-15 = test: Antiproliferative activity against human HCT15 cells after 72 hrs by CCK-8 assay; type: functional, cell-based; conditions: HCT-15, 72 h; summary of the method: as §1
T47D = test: Antiproliferative activity against human T47D cells after 72 hrs by CCK-8 assay; type: functional, cell-based; summary of the method: as §1
[6] = molecular target: DNA topoisomerase 2-alpha (Homo sapiens) (UniProt P11388); test: Inhibition of recombinant human topoisomerase 2alpha assessed as decrease in relaxation of supercoiled pBR322 DNA at 100 uM after 30 mins by agarose gel electrophoresis relative to control; summary of the method: as §2
[7] = molecular target: T1, DNA topoisomerase 1 (Homo sapiens); test: Inhibition of recombinant human topoisomerase 1 assessed as decrease in relaxation of supercoiled pBR322 DNA at 100 uM after 30 mins by agarose gel electrophoresis relative to control
Summary of the method: (§3)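 Supercoiled pBR322 (100 ng) with 1 unit recombinant human topo I in 10 mM Tris-HCl pH 7.9, 150 mM NaCl, 0.1% BSA, 0.1 mM spermidine, 5% glycerol, 30 min at 37 °C. Stopped with SDS/dye stop solution. Run on 0.8% agarose in TAE, 50 V, 1 h; EtBr-stained; bands quantitated under UV. Compounds came from 20 mM DMSO stocks. 20 µM was tested only when inhibition at 100 µM exceeded 30%. Camptothecin was the positive control.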

[8] = molecular target: T1, DNA topoisomerase 1 (Homo sapiens); test: Inhibition of recombinant human topoisomerase 1 assessed as decrease in relaxation of supercoiled pBR322 DNA at 20 uM after 30 mins by agarose gel electrophoresis relative to control; summary of the method: as §3

| Compound | fold change (FC) [1] | fold change (FC) [2] | fold change (FC) [3] | fold change (FC) [4] | IC50 (HeLa) | inhibition [5] | IC50 (HCT-15) | IC50 (T47D) | inhibition [6] | inhibition [7] | inhibition [8] |
| --- | --- | --- | --- | --- | --- | --- | --- | --- | --- | --- | --- |
| Oc1ccccc1-c1cc(-c2ccccc2Cl)nc2c1oc1ccccc12 | 0.62 | 0.18 | 0.98 | – | – | – | – | – | – | – | – |
| Oc1cccc(-c2cc(-c3ccc(Cl)cc3)c3c(n2)-c2ccccc2OC3)c1 | – | – | – | – | 1.94 µM | 4.7% | 4.57 µM | 0.75 µM | 66.7% | 20.2% | – |
| Oc1ccc(-c2cc(-c3ccccc3Cl)nc3c2oc2ccccc23)cc1 | 0.56 | 1.39 | 1.07 | 1.99 | – | – | – | – | – | – | – |
| Oc1ccccc1-c1cc(-c2ccc(Cl)cc2)nc2c1oc1ccccc12 | 0.63 | 1.39 | 0.99 | 0.93 | – | – | – | – | – | – | – |
| Oc1cccc(-c2cc(-c3ccccc3Cl)nc3c2COc2ccccc2-3)c1 | 1.61 | 0.99 | 1.37 | 0.05 | 2.5 µM | 57.3% | 0.87 µM | 0.7 µM | 90.8% | 79.1% | 1.7% |
| Oc1ccc(-c2cc(-c3ccc(Cl)cc3)nc3c2oc2ccccc23)cc1 | 1.75 | 1.62 | 1.15 | 1.4 | – | – | – | – | – | – | – |
| Oc1cccc(-c2cc(-c3cccc(Cl)c3)nc3c2oc2ccccc23)c1 | 0.65 | 1.12 | 0.98 | 2.02 | – | – | – | – | – | – | – |
| Oc1ccccc1-c1cc(-c2cccc(Cl)c2)nc2c1COc1ccccc1-2 | 1.46 | 0.06 | 1.13 | – | 0.68 µM | 51.9% | 2.23 µM | 1.23 µM | 75.1% | 4.4% | – |
| Oc1ccccc1-c1cc(-c2ccccc2Cl)c2c(n1)-c1ccccc1OC2 | – | – | – | – | > 50 µM | 45.5% | > 50 µM | 1.66 µM | 78.1% | inactive | – |
| Oc1ccccc1-c1cc(-c2cccc(Cl)c2)nc2c1oc1ccccc12 | 0.91 | 1.01 | 0.97 | 0.38 | – | – | – | – | – | – | – |
| Oc1cccc(-c2cc(-c3ccccc3Cl)c3c(n2)-c2ccccc2OC3)c1 | – | – | – | – | 0.74 µM | 57% | 1.52 µM | 0.86 µM | 91.7% | inactive | – |
| COc1cc([C@@H]2c3cc4c(cc3[C@@H](O[C@@H]3O[C@@H]5CO[C@@H](C)O[C@H]5[C@H](O)[C@H]3O)[C@H]3COC(=O)[C@H]23)OCO4)cc(OC)c1O [ETOPOSIDE] | – | – | – | – | – | – | 2.45 µM | 0.32 µM | – | – | – |
| Oc1cccc(-c2cc(-c3cccc(Cl)c3)c3c(n2)-c2ccccc2OC3)c1 | – | – | – | – | 0.82 µM | inactive | 1.23 µM | 0.86 µM | 63.6% | 12% | – |
| CC[C@@]1(O)C(=O)OCc2c1cc1n(c2=O)Cc2cc3ccccc3nc2-1 [CAMPTOTHECIN] | – | – | – | – | 0.13 µM | – | 0.02 µM | 0.49 µM | – | – | – |
| Oc1ccc(-c2cc(-c3cccc(Cl)c3)nc3c2oc2ccccc23)cc1 | 0.77 | 1.56 | 1.01 | 1.29 | – | – | – | – | – | – | – |

Further lines, results first:

| fold change (FC) [1] | fold change (FC) [2] | fold change (FC) [3] | fold change (FC) [4] | IC50 (HeLa) | inhibition [5] | IC50 (HCT-15) | IC50 (T47D) | inhibition [6] | inhibition [7] | inhibition [8] | Compound |
| --- | --- | --- | --- | --- | --- | --- | --- | --- | --- | --- | --- |
| 0.42 | 1.22 | 0.95 | 0.98 | – | – | – | – | – | – | – | Oc1cccc(-c2cc(-c3ccccc3Cl)nc3c2oc2ccccc23)c1 |
| – | – | – | – | 1.7 µM | – | 0.73 µM | – | – | – | – | COc1cccc2c1C(=O)c1c(O)c3c(c(O)c1C2=O)C[C@@](O)(C(=O)CO)C[C@@H]3O[C@H]1C[C@H](N)[C@H](O)[C@H](C)O1 [DOXORUBICIN HYDROCHLORIDE] |
| – | – | – | – | 2.08 µM | 19.9% | 1.85 µM | 1.38 µM | 100% | 38.5% | 1.7% | Oc1ccc(-c2cc(-c3ccc(Cl)cc3)c3c(n2)-c2ccccc2OC3)cc1 |
| 1.61 | inactive | 1.44 | – | 0.89 µM | 57.3% | 1.77 µM | 0.88 µM | 95.9% | inactive | – | Oc1ccc(-c2cc(-c3cccc(Cl)c3)nc3c2COc2ccccc2-3)cc1 |
| 1.79 | 0.36 | 1.26 | inactive | 0.68 µM | 63.7% | 2.13 µM | 0.72 µM | 84% | 30% | inactive | Oc1cccc(-c2cc(-c3cccc(Cl)c3)nc3c2COc2ccccc2-3)c1 |
| 0.27 | 1.32 | 1.01 | 2.09 | – | – | – | – | – | – | – | Oc1cccc(-c2cc(-c3ccc(Cl)cc3)nc3c2oc2ccccc23)c1 |
| – | – | – | – | > 50 µM | inactive | > 50 µM | > 50 µM | 34.7% | 20.1% | – | Oc1ccccc1-c1cc(-c2ccc(Cl)cc2)c2c(n1)-c1ccccc1OC2 |
| 1.59 | 0.1 | 1.34 | – | > 50 µM | 56.6% | 1.66 µM | > 50 µM | 88.9% | 7.6% | – | Oc1ccccc1-c1cc(-c2ccc(Cl)cc2)nc2c1COc1ccccc1-2 |
| 1.18 | inactive | 1.32 | – | 0.86 µM | 41.9% | 1.83 µM | 1.72 µM | 87.8% | inactive | – | Oc1ccc(-c2cc(-c3ccc(Cl)cc3)nc3c2COc2ccccc2-3)cc1 |
| 1.33 | 0.06 | 1.19 | – | > 50 µM | 47.3% | > 50 µM | > 50 µM | 79.1% | 4.7% | – | Oc1ccccc1-c1cc(-c2ccccc2Cl)nc2c1COc1ccccc1-2 |
| 1.8 | 0.36 | 1.07 | – | 0.76 µM | 63.8% | 2.3 µM | 1.18 µM | 71.3% | 28.8% | – | Oc1cccc(-c2cc(-c3ccc(Cl)cc3)nc3c2COc2ccccc2-3)c1 |
| – | – | – | – | 0.68 µM | 48.1% | 4.72 µM | 0.94 µM | 63.5% | 56.1% | inactive | Oc1ccc(-c2cc(-c3ccccc3Cl)c3c(n2)-c2ccccc2OC3)cc1 |
| – | – | – | – | > 50 µM | – | > 50 µM | > 50 µM | 18.9% | 21.1% | – | Oc1ccccc1-c1cc(-c2cccc(Cl)c2)c2c(n1)-c1ccccc1OC2 |
